{"source": "paper PMC2812024", "about": "(Journal of medicinal chemistry, 2008)", "key": {"μ-opioid receptor [1]": {"target": "T1, μ-opioid receptor (Cavia porcellus, UniProt P97266)", "T1 sequence (P97266 whole entry, looked up)": "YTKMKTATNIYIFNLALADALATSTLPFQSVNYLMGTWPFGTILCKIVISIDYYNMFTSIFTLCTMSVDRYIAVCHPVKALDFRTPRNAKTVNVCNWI", "assay": "Electrically stimulated guinea-pig ileum", "set-up": "species or system guinea pigs"}, "[2]": {"assay": "Enzymatic degradation in plasma", "assay_type": "in vitro ADME", "details": "4 h, preliminary"}, "[3]": {"assay": "Enzymatic degradation in brain homogenate", "assay_type": "in vitro ADME", "details": "2 h, preliminary"}, "mice [4]": {"tested_on": "mice", "assay": "Hot-plate test after icv injection", "assay_type": "in vivo, Swiss-Webster mice", "procedure,_shortened": "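Male Swiss-Webster mice (20–25 g); test compound in saline, 5 μL icv at bregma (needle 2.3–3 mm deep), placement checked after sacrifice. Latency to jump, lick or shake hind paws on a 55 °C plate at 10 min post-injection, then every 10 min; baseline 5–10 sec, cutoff 30 sec.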"}, "mice [5]": {"tested_on": "mice", "assay": "Tail-flick test after icv injection", "assay_type": "in vivo, Swiss-Webster mice", "procedure,_shortened": "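Radiant heat on the dorsal tail surface of male Swiss-Webster mice (20–25 g), with latency to tail removal timed. Baseline 2–3 sec, cutoff 8 sec. Readings start 10 min after icv test compound (5 μL saline at bregma) and repeat every 10 min.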"}, "mice [6]": {"tested_on": "mice", "assay": "Behavioural observation after icv injection", "assay_type": "in vivo"}, "δ-opioid receptor [7]": {"target": "T2, δ-opioid receptor (Mus musculus, UniProt P32300)", "T2 sequence (P32300 whole entry)": "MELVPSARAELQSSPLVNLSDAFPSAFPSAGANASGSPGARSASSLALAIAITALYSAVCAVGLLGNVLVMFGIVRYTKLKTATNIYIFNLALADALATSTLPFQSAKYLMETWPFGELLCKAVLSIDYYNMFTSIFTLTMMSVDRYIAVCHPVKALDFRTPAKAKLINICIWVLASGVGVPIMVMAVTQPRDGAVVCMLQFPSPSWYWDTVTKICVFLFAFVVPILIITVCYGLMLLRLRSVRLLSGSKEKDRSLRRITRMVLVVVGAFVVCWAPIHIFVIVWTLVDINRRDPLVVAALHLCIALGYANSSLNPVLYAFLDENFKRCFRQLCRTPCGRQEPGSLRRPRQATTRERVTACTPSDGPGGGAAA", "assay": "Electrically stimulated mouse vas deferens", "details": "MVD"}, "δ-opioid receptors": {"target": "δ-opioid receptors (Rattus norvegicus, UniProt P33533)", "sequence (P33533 whole entry)": "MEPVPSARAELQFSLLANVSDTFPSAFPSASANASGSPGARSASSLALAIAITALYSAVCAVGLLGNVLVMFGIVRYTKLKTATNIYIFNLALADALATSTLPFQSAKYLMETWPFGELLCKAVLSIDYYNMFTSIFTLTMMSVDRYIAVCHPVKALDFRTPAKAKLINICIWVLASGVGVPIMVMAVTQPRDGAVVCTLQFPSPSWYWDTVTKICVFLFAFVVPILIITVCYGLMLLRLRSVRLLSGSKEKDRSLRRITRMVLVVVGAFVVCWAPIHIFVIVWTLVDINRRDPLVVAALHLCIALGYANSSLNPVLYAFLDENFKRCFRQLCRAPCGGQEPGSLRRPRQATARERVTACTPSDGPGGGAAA", "details": "ref Balboni et al.[5], cited from earlier work; for Ki: read-out: Receptor affinity Ki^δ, reference compounds"}, "μ-opioid receptors": {"target": "μ-opioid receptors (Rattus norvegicus, UniProt P33535)", "sequence (P33535 whole entry)": "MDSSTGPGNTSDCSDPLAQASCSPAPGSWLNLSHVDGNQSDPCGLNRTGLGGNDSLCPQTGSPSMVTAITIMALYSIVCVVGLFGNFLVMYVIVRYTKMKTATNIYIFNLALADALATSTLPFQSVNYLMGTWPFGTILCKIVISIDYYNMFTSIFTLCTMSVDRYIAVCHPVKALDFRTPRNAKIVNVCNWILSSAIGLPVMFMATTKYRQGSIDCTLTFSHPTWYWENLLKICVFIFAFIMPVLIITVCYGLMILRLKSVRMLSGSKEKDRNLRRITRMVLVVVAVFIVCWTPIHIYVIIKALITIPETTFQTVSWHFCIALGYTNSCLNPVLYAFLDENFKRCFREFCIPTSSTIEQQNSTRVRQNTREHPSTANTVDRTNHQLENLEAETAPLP", "details": "read-out: Receptor affinity Ki^μ; reference compounds; ref Balboni et al.[5]; cited from earlier work"}, "δ-opioid receptor [8]": {"target": "T2, δ-opioid receptor", "details": "ref Balboni et al.[5], cited from earlier work"}, "μ-opioid receptor [9]": {"target": "T1, μ-opioid receptor", "details": "read-out: GPI IC50; μ agonism; ref Balboni et al.[5]; cited from earlier work"}, "[10]": {"details": "10 μg/mouse icv, sc naltrindole 3 mg/kg, naloxone 10 mg/kg 20 min before"}}, "note": "Like-named read-outs stand apart in the source and are kept apart here. Where a SMILES comes first, the peptide text is derived from it. [ ]: non-standard residue; d: D form. The star is where a group is joined. Dmt = Cc1cc(O)cc(C)c1C[C@H](N)C(=O)O; Tic = O=C(O)[C@@H]1Cc2ccccc2CN1; NHBn = c1ccc(CN*)cc1", "data": [{"molecule": "Cc1cc(O)cc(C)c1C[C@H](N)C(=O)N1Cc2ccccc2C[C@H]1C(=O)N[C@@H](CC(=O)O)C(=O)N(C)c1ccccc1", "note": "[Compound 8, H-Dmt-Tic-Asp-N(Me)-Ph]", "values": [{"measurement": "IC50", "setting": "μ-opioid receptor [1]", "result": "> 10000", "unit": "nM"}]}, {"molecule": "Cc1cc(O)cc(C)c1C[C@H](N)C(=O)N1Cc2ccccc2C[C@H]1C(=O)N[C@H](CC(=O)O)C(=O)N(C)c1ccccc1", "note": "[Compound 9, H-Dmt-Tic-D-Asp-N(Me)-Ph]", "values": [{"measurement": "IC50", "setting": "μ-opioid receptor [1]", "result": "> 10000", "unit": "nM"}]}, {"molecule": "Cc1cc(O)cc(C)c1C[C@H](N)C(=O)N1Cc2ccccc2C[C@H]1C(=O)N[C@@H](CC(=O)O)c1nc2ccccc2n1C", "note": "[Compound 10, H-Dmt-Tic-NH-(S)CH(CH2-COOH)-Bid(N^1-Me)]", "values": [{"measurement": "μ agonism relative to 4", "setting": "μ-opioid receptor [1]; GPI", "result": 1.7, "unit": "fold"}, {"measurement": "Stability to enzymic degradation", "setting": "[2]", "result": "fully stable"}, {"measurement": "Stability to enzymic degradation", "setting": "[3]", "result": "fully stable"}, {"measurement": "Reversal of analgesia by naltrindole and naloxone, hot-plate test", "setting": "mice [4]; [10]", "result": "not in the hot-plate test"}, {"measurement": "Analgesic effect, hot-plate test", "setting": "mice [4]; icv injection, mice, Figure 1", "result": "dose dependent analgesic effect"}, {"measurement": "Reversal of analgesia by naltrindole and naloxone, tail-flick test", "setting": "mice [5]; [10]", "result": "reversed"}, {"measurement": "Analgesic effect, tail-flick test", "setting": "mice [5]; icv injection, mice, Figure 1", "result": "dose dependent analgesic effect"}, {"measurement": "Convulsions", "setting": "mice [6]; highest doses", "result": "convulsions"}, {"measurement": "Behavioural effects in mice", "setting": "mice [6]; same dose", "result": "sedated, quiet, easily handled, and moving slowly if at all"}]}, {"molecule": "Cc1cc(O)cc(C)c1C[C@H](N)C(=O)N1Cc2ccccc2C[C@H]1C(=O)N[C@H](CC(=O)O)c1nc2ccccc2n1C", "note": "[Compound 11, H-Dmt-Tic-NH-(R)CH(CH2-COOH)-Bid(N^1-Me)]", "values": [{"measurement": "IC50", "setting": "μ-opioid receptor [1]", "result": "> 10000", "unit": "nM"}]}, {"molecule": "Cc1cc(O)cc(C)c1C[C@H](N)C(=O)N1Cc2ccccc2C[C@H]1C(=O)N[C@@H](CC(=O)O)C(=O)NCc1ccccc1", "note": "[Compound 13, H-Dmt-Tic-Asp-NH-Bzl] (H-[Dmt]-[Tic]-Asp-NHBn)", "values": [{"measurement": "δ antagonist activity, lower than 2", "setting": "δ-opioid receptor [7]", "result": 5, "unit": "fold"}]}, {"molecule": "H-Dmt-Tic-Gly-NH-Bzl [Compound 2]", "values": [{"measurement": "Ki", "setting": "δ-opioid receptors", "result": 0.031, "unit": "nM"}, {"measurement": "Selectivity Ki^μ/Ki^δ", "setting": "δ-opioid receptors", "result": 5}, {"measurement": "Ki", "setting": "μ-opioid receptors", "result": 0.16, "unit": "nM"}, {"measurement": "MVD pA2", "setting": "δ-opioid receptor [8]; δ antagonism", "result": 9.25}, {"measurement": "IC50", "setting": "μ-opioid receptor [9]", "result": 2.69, "unit": "nM"}]}, {"molecule": "H-Dmt-Tic-Gly-NH-Ph [Compound 1]", "values": [{"measurement": "Ki", "setting": "δ-opioid receptors", "result": 0.042, "unit": "nM"}, {"measurement": "Selectivity Ki^μ/Ki^δ", "setting": "δ-opioid receptors", "result": 4}, {"measurement": "Ki", "setting": "μ-opioid receptors", "result": 0.16, "unit": "nM"}, {"measurement": "IC50", "setting": "δ-opioid receptor [8]; read-out: MVD IC50, δ agonism", "result": 3.02, "unit": "nM"}, {"measurement": "IC50", "setting": "μ-opioid receptor [9]", "result": 2.57, "unit": "nM"}]}]}
